# Results gathered from unrelated publications.
# Each line is one published result; the experiments were not run side by side.
Compound,target or system,test,test system,conditions,quantity,result
Nc1ncn([C@@H]2O[C@H](CO)[C@@H](O)[C@H]2O)c(=O)n1,Zaire ebolavirus,"viral replication, inhibitor",Vero C1008,"50 µM, 72 h",inhibition,86%
CC[C@H](C)[C@H]1C(=O)N2CCC[C@H]2C(=O)O[C@H](C(C)(C)C)C[C@@H](C)C[C@H](O)[C@H](C)C2=N[C@@H](CCC(=O)N[C@@H](Cc3ccc(OC)cc3)C(=O)N(C)[C@@H](C)C(=O)N1C)CS2,Dengue virus,viral replication,Huh7.5,24 h,IC50,0.0033 µM
CC(C)(N)CNC(=O)C[C@H]1CC[C@]2(CC1)OO[C@]1(O2)C2CC3CC(C2)CC1C3,Zaire ebolavirus,"viral replication, inhibitor",HeLa,,IC50,4.53 µM
Cc1cccc(-n2ncc(Cl)c(Cl)c2=O)c1,NCI-H23,"cell growth or viability, resazurin",,96 h,IC50,0.21 µM
CC1=C(O)C(=O)C=C2C1=CC=C1[C@@]2(C)CC[C@@]2(C)[C@@H]3C[C@](C)(C(=O)OCCCn4cc(C=O)c5ccccc54)CC[C@]3(C)CC[C@]12C,Bel-7402,"cell growth or viability, MTT",,48 h,IC50,0.77 µM
CCN(CC)CCCC(C)Nc1ccnc2cc(Cl)ccc12 (stereo not drawn),Dengue virus,"viral replication, inhibitor","BHK-21, DENV2","50 µM, 24 h, replicon",inhibition,54.8%
CCN(CC)CCNc1ccc(C)c2sc3ccccc3c(=O)c12,Zaire ebolavirus,"viral replication, inhibitor",HeLa,,IC50,3.27 µM
CCN(CC)Cc1cc(Nc2ccnc3cc(Cl)ccc23)ccc1O,Zaire ebolavirus,"viral replication, inhibitor",Huh-7,24 h,IC50,2.13 µM
CCN(CC)Cc1cc(Nc2ccnc3cc(Cl)ccc23)ccc1O,Dengue virus,"viral replication, inhibitor","BHK-21, DENV2","50 µM, 24 h, replicon",inhibition,76.3%
CC1=C(O)C(=O)C=C2C1=CC=C1[C@@]2(C)CC[C@@]2(C)[C@@H]3C[C@](C)(C(=O)O)CC[C@]3(C)CC[C@]12C,Bel-7402,"cell growth or viability, MTT",,48 h,IC50,0.79 µM
Nc1ncnc2c([C@@H]3N[C@H](CO)[C@@H](O)[C@H]3O)c[nH]c12,Dengue virus,viral replication,"Vero 76, DENV2",3 µM,inhibition,11%
c1ccc([C@@H]2C[C@H]2NC2CCNCC2)cc1,MOLM-13,"cell growth or viability, resazurin",,96 h,EC50,0.00091 µM
